What is called IC50 is the concentration that inhibits the measured activity by half.

26 compounds from ChEMBL document CHEMBL2203235, “Optimization of a natural product-based class of γ-secretase modulators” (J Med Chem, 2012) can be followed below.

Data set [1] in a line: Modulation of gamma secretase in CHO-2B7 cells assessed as reduction in amyloid beta 40 level after 5 hrs by MSD ELISA. The class given is cell-based. Particulars: Cricetulus griseus, CHO-2B7, 5 h.
Data set [2] deals with Liver microsomes. In words: (§1) Metabolic stability in human liver microsomes assessed as compound remaining at 1 uM at 60 mins by LC/MS/MS analysis in absence of NADPH. Type of data set: ADME, Microsome. Particulars: microsomes, 1 h, 1 µM. A digest of the protocol: (§2)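 Human liver microsomes were run without NADPH as a qualitative read of susceptibility to enzymatic hydrolysis. The read-out was percent parent remaining at 60 min.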
Background: Liver microsomes are vesicles of endoplasmic reticulum, rich in cytochrome P450 enzymes.

Data set [3] is described as follows: Modulation of gamma secretase in CHO-2B7 cells assessed as reduction in amyloid beta 42 level after 5 hrs by MSD ELISA. The class given is cell-based. Particulars: Cricetulus griseus, CHO-2B7, 5 h. (In general: ELISA stands for enzyme-linked immunosorbent assay.)
Data set [4] deals with CHO-2B7. In words: Modulation of gamma secretase in CHO-2B7 cells assessed as reduction in amyloid beta 40 level at 20 uM after 5 hrs by MSD ELISA. The class given is cell-based. Details: scale not given: the % may be the effect or the level left. Conditions: Cricetulus griseus.
Data set [5] is described as follows: as §1. Type of data set: ADME, Microsome. Particulars: liver microsomes, read-out: Stability. Summed up:
as §2

Data set [6] concerns CHO-2B7. Kind of data set: Modulation of gamma secretase in CHO-2B7 cells assessed as reduction in amyloid beta 42 level at 20 uM after 5 hrs by MSD ELISA. Details: scale not given: the % may be the effect or the level left. Conditions: Cricetulus griseus. Type of data set: cell-based.
The test system of data set [7] is Liver microsomes. Kind of data set: Metabolic stability in human liver microsomes at 1 uM after 60 mins by LC/MS/MS analysis. Particulars: 1 h.

As for `CC(C)[C@@H](OC(=O)N(C)C)[C@H]1C[C@@H](C)[C@H]2[C@H](O1)[C@H](O)[C@@]1(C)[C@@H]3CC[C@H]4C(C)(C)[C@@H](OC(N)=O)CC[C@@]45C[C@@]35CC[C@]21C`, the IC50 was 19000 nM in data set [1] and 920 nM in data set [3]. For the same compound, in the data set on Liver microsomes [2], the Stability amounted to 131%.
`C[C@@H]1C[C@H](COC(=O)N(C)C)O[C@H]2[C@H]1[C@@]1(C)CC[C@@]34C[C@@]35CC[C@H](O[C@H]3CN(C(=O)CC6CC6)CCO3)C(C)(C)[C@@H]5CC[C@H]4[C@]1(C)[C@H]2O`: the Activity in the data set with CHO-2B7 [4] stood at 63%. Further, the remaining at 1 h, 1 µM in data set [5] was determined as 81%. Further, the IC50 in data set [3] was 1200 nM.
In the case of `CNC(=O)O[C@H](C(C)C)[C@H]1C[C@@H](C)[C@H]2[C@H](O1)[C@H](O)[C@@]1(C)[C@@H]3CC[C@H]4C(C)(C)[C@@H](OC(=O)N5CCC5)CC[C@@]45C[C@@]35CC[C@]21C`, the Activity in the data set on CHO-2B7 [4] came out at 47%. In addition, in the data set with Liver microsomes [2], the Stability was 152%. For the same compound, the IC50 in data set [3] is 17000 nM.
Turning to `C[C@@H]1C[C@H]([C@H](OC(=O)N(C)C)C(C)(C)O)O[C@H]2[C@H]1[C@@]1(C)CC[C@@]34C[C@@]35CC[C@H](O)C(C)(C)[C@@H]5CC[C@H]4[C@]1(C)[C@H]2O`, the Activity in the data set with CHO-2B7 [6] was determined as 53%. In addition, in data set [5], the remaining at 1 h, 1 µM came out at 115%.
As to `C[C@@H]1C[C@H]([C@H](O)C(C)(C)O)O[C@H]2[C@H]1[C@@]1(C)CC[C@@]34C[C@@]35CC[C@H](O[C@H]3CN(C(=O)c6nccn6C)CCO3)C(C)(C)[C@@H]5CC[C@H]4[C@]1(C)[C@H]2O`, the Activity in the data set with CHO-2B7 [6] worked out at 5%. Further, the IC50 in data set [3] came to 130 nM.
`CNC(=O)O[C@@H]([C@H]1C[C@@H](C)[C@H]2[C@H](O1)[C@H](O)[C@@]1(C)[C@@H]3CC[C@H]4C(C)(C)[C@@H](O)CC[C@@]45C[C@@]35CC[C@]21C)C(C)(C)O`: in the data set on CHO-2B7 [6], the Activity turned out to be 27%. Besides, in data set [5], the remaining at 1 h, 1 µM came to 96%.
`COC(=O)OC[C@H]1C[C@@H](C)[C@H]2[C@H](O1)[C@H](O)[C@@]1(C)[C@@H]3CC[C@H]4C(C)(C)[C@@H](O[C@H]5CN(C(=O)CC6CC6)CCO5)CC[C@@]45C[C@@]35CC[C@]21C`: in the data set with CHO-2B7 [4], the Activity stood at 46%. Besides, the remaining at 1 h, 1 µM in data set [5] was determined as 59%. For the same compound, the IC50 in data set [3] came to 330 nM.
With `CC(C)[C@@H](OC(N)=O)[C@H]1C[C@@H](C)[C@H]2[C@H](O1)[C@H](O)[C@@]1(C)[C@@H]3CC[C@H]4C(C)(C)[C@@H](OC(=O)NC5CNC5)CC[C@@]45C[C@@]35CC[C@]21C`, the half-inhibitory concentration (IC50) is 4000 nM in data set [1] and 160 nM in data set [3]. In addition, the Stability in the data set with Liver microsomes [2] came to 121%.
With `CC(=O)OC[C@H]1C[C@@H](C)[C@H]2[C@H](O1)[C@H](O)[C@@]1(C)[C@@H]3CC[C@H]4C(C)(C)[C@@H](O[C@H]5CN(C6COC6)CCO5)CC[C@@]45C[C@@]35CC[C@]21C`, the Activity in the data set on CHO-2B7 [4] and with CHO-2B7 [6] was 0% in each case. The remaining at 1 h, 1 µM in data set [5] was determined as 0%.
For `CC(C)[C@@H](OC(N)=O)[C@H]1C[C@@H](C)[C@H]2[C@H](O1)[C@H](O)[C@@]1(C)[C@@H]3CC[C@H]4C(C)(C)[C@@H](OC(=O)N5CCC5)CC[C@@]45C[C@@]35CC[C@]21C`, the Activity with CHO-2B7 [4] came out at 15%; in the data set with CHO-2B7 [6], 40%. Moreover, the remaining at 1 h, 1 µM in data set [5] came to 106%.
Turning to `CC(C)[C@@H](OC(=O)N(C)C)[C@H]1C[C@@H](C)[C@H]2[C@H](O1)[C@H](O)[C@@]1(C)[C@@H]3CC[C@H]4C(C)(C)[C@@H](OC(=O)N5CCC5)CC[C@@]45C[C@@]35CC[C@]21C`, the Activity in the data set on CHO-2B7 [4] and in the data set on CHO-2B7 [6] was 0% each time. In the data set with Liver microsomes [2], the Stability was determined as 127%.
For `CC(C)[C@@H](OC(=O)N1CCC1)[C@H]1C[C@@H](C)[C@H]2[C@H](O1)[C@H](O)[C@@]1(C)[C@@H]3CC[C@H]4C(C)(C)[C@@H](OC(N)=O)CC[C@@]45C[C@@]35CC[C@]21C`, the Stability in the data set with Liver microsomes [2] is recorded as 150%.
In the case of `CC(C)[C@@H](OC(=O)N1CCC1)[C@H]1C[C@@H](C)[C@H]2[C@H](O1)[C@H](O)[C@@]1(C)[C@@H]3CC[C@H]4C(C)(C)[C@@H](OC(=O)NC5CNC5)CC[C@@]45C[C@@]35CC[C@]21C`, the Stability result is “Stable” in the data set on Liver microsomes [7] and 127% with Liver microsomes [2]. For the same compound, the concentration for half-maximal inhibition (IC50) in data set [1] came out at 2600 nM; in data set [3] it was 100 nM.
As to `CNC(=O)O[C@H](C(C)C)[C@H]1C[C@@H](C)[C@H]2[C@H](O1)[C@H](O)[C@@]1(C)[C@@H]3CC[C@H]4C(C)(C)[C@@H](OC(=O)N5CCOCC5)CC[C@@]45C[C@@]35CC[C@]21C`, in the data set on CHO-2B7 [4], the Activity was 17%. Also, in the data set with Liver microsomes [2], the Stability is on record as 139%. For the same compound, the IC50 in data set [3] turned out to be 4600 nM.
As for `CNC(=O)O[C@H](C(C)C)[C@H]1C[C@@H](C)[C@H]2[C@H](O1)[C@H](O)[C@@]1(C)[C@@H]3CC[C@H]4C(C)(C)[C@@H](OC(N)=O)CC[C@@]45C[C@@]35CC[C@]21C`, the Activity with CHO-2B7 [4] worked out at 40%. The remaining at 1 h, 1 µM in data set [5] worked out at 117%. The IC50 in data set [3] came to 950 nM.
As for `CCO[C@@H]([C@H]1C[C@@H](C)[C@H]2[C@H](O1)[C@H](O)[C@@]1(C)[C@@H]3CC[C@H]4C(C)(C)[C@@H](OC(=O)NCCNS(=O)(=O)C(F)(F)F)CC[C@@]45C[C@@]35CC[C@]21C)C(C)(C)O`, the Stability result with Liver microsomes [7] is given as “Stable”. In the data set with CHO-2B7 [4], the Activity came to 13%. Also, the concentration for half-maximal inhibition (IC50) in data set [3] was 710 nM.
As to `C[C@@H]1C[C@H]([C@H](O)C(C)(C)O)O[C@H]2[C@H]1[C@@]1(C)CC[C@@]34C[C@@]35CC[C@H](O[C@H]3CN(CC(N)=O)CCO3)C(C)(C)[C@@H]5CC[C@H]4[C@]1(C)[C@H]2O`, the Activity with CHO-2B7 [6] turned out to be 0%. In addition, the IC50 in data set [3] was found to be 60 nM.
Regarding `CC(C)[C@@H](OC(=O)N1CCC1)[C@H]1C[C@@H](C)[C@H]2[C@H](O1)[C@H](O)[C@@]1(C)[C@@H]3CC[C@H]4C(C)(C)[C@@H](O[C@H]5CN(C(=O)CNS(=O)(=O)C(F)(F)F)CCO5)CC[C@@]45C[C@@]35CC[C@]21C`, the Stability entry with Liver microsomes [7] is on record as “Stable”. Also, in the data set on CHO-2B7 [4], the Activity worked out at 49%. In data set [3], the 50% inhibitory concentration (IC50) turned out to be 1300 nM.
On to `CC(=O)O[C@@H]([C@H]1C[C@@H](C)[C@H]2[C@H](O1)[C@H](O)[C@@]1(C)[C@@H]3CC[C@H]4C(C)(C)[C@@H](O[C@H]5CN(C(=O)CC6CC6)CCO5)CC[C@@]45C[C@@]35CC[C@]21C)C(C)(C)O`, for which the Activity with CHO-2B7 [4] turned out to be 38%. For the same compound, the remaining at 1 h, 1 µM in data set [5] was determined as 2%. Also, the IC50 in data set [3] was found to be 130 nM.
As for `CC(C)[C@@H](OC(=O)N(C)C)[C@H]1C[C@@H](C)[C@H]2[C@H](O1)[C@H](O)[C@@]1(C)[C@@H]3CC[C@H]4C(C)(C)[C@@H](OC(=O)N5CCOCC5)CC[C@@]45C[C@@]35CC[C@]21C`, the Activity with CHO-2B7 [4] was 17%. For the same compound, in data set [5], the remaining at 1 h, 1 µM came to 118%. The 50% inhibitory concentration (IC50) in data set [3] is 7400 nM.
Turning to `CCO[C@@H]([C@H]1C[C@@H](C)[C@H]2[C@H](O1)[C@H](O)[C@@]1(C)[C@@H]3CC[C@H]4C(C)(C)[C@@H](OC(=O)N5CCNC(C(F)(F)F)C5)CC[C@@]45C[C@@]35CC[C@]21C)C(C)(C)O` (stereo partly drawn), the Stability entry with Liver microsomes [7] is “Stable”. Besides, the Activity with CHO-2B7 [4] came out at 31%. Besides, the IC50 in data set [3] stood at 390 nM.
`CC(C)[C@@H](OC(=O)N1CCC1)[C@H]1C[C@@H](C)[C@H]2[C@H](O1)[C@H](O)[C@@]1(C)[C@@H]3CC[C@H]4C(C)(C)[C@@H](OC(=O)N5CCC5)CC[C@@]45C[C@@]35CC[C@]21C`: the Stability entry with Liver microsomes [7] is on record as “Stable”; in the data set with Liver microsomes [2], 158%. For the same compound, the values for the half-maximal inhibitory concentration (IC50) in data set [1] and in data set [3] were 10000 nM and 470 nM, respectively.
Take `CC(C)[C@@H](OC(=O)N1CCC1)[C@H]1C[C@@H](C)[C@H]2[C@H](O1)[C@H](O)[C@@]1(C)[C@@H]3CC[C@H]4C(C)(C)[C@@H](OC(=O)NC5CCOCC5)CC[C@@]45C[C@@]35CC[C@]21C`: in the data set on Liver microsomes [7], the Stability result is “Stable”. In addition, the Activity in the data set on CHO-2B7 [4] came out at 27%. Moreover, the IC50 in data set [3] turned out to be 3000 nM.
The matching figures for `CC(C)[C@@H](OC(=O)N1CCC1)[C@H]1C[C@@H](C)[C@H]2[C@H](O1)[C@H](O)[C@@]1(C)[C@@H]3CC[C@H]4C(C)(C)[C@@H](O[C@H]5CN(CC(=O)O)CCO5)CC[C@@]45C[C@@]35CC[C@]21C`: “Stable”, 41% and 700 nM.
For the compound `C[C@@H]1C[C@H]([C@H](O)C(C)(C)O)O[C@H]2[C@H]1[C@@]1(C)CC[C@@]34C[C@@]35CC[C@H](O[C@H]3CN(C(=O)C6(C)COC6)CCO3)C(C)(C)[C@@H]5CC[C@H]4[C@]1(C)[C@H]2O`, the Activity in the data set with CHO-2B7 [6] came out at 50%. In data set [3], the half-inhibitory concentration (IC50) was determined as 70 nM.
As to `CC(C)[C@@H](OC(N)=O)[C@H]1C[C@@H](C)[C@H]2[C@H](O1)[C@H](O)[C@@]1(C)[C@@H]3CC[C@H]4C(C)(C)[C@@H](OC(=O)N5CCOCC5)CC[C@@]45C[C@@]35CC[C@]21C`, the Activity in the data set with CHO-2B7 [4] amounted to 32%. Moreover, the Stability in the data set on Liver microsomes [2] came to 130%. In addition, the IC50 in data set [3] came to 3400 nM.
